KCNK3 inh: human KCNK3 channel inhibitors, primary screen, CHO cells, FluxOR thallium flux, B-score. FluxOR fluorescence; active compounds read low. Potassium channel subfamily K member 3 (Homo sapiens), O14649. AID 602410, 2012. B-score at 10 µM. hit rate 0.84% among 340,000;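 active = B-score under library mean minus 4 SD, starting fluorescence ratio at most library mean plus 5 SD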;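 also: more negative B-score means stronger inhibition of thallium flux through KCNK3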
PHOSPHO1 inh: PubChem AID 1565. recombinant PHOSPHO1, absorbance phosphatase assay. inhibition, % at 13.3 µM. hit rate 1.1% among 290,000; in the data active = inhibition above about 60%
hERG protect: hERG rescue from dofetilide block, primary screen, cell-based, CHO-hERG, FluxOR thallium flux, dofetilide IC70 | activation (rescue from dofetilide block), less the hit threshold, % at 10 µM | Voltage-gated inwardly rectifying potassium channel KCNH2 (Homo sapiens), Q12809 | hit rate 0.51% among 310,000 | dofetilide IC70 present;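 active = activation above the mean of controls blocked by dofetilide plus 5 SD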;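 also: thallium influx through hERG after potassium depolarization seen as dye fluorescence rise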
KCNQ1 pot: potentiators or activators of KCNQ1 channel, primary screen, cell-based, thallium flux, high-throughput; Potassium voltage-gated channel subfamily KQT member 1 (Homo sapiens), P51787; CHO-K1 KCNQ1, thallium flux FluxOR fluorescence; active compounds read high; hit rate 0.35% among 310,000; AID 2648, 2010; B-score at 10 µM;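 active = fluorescence ratio B-score, a plate-corrected score, at least three library SD, with initial intensity B-score within 5 SD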
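Assay system: CHO-K1 cells stably expressing KCNQ1. Medium: assay buffer for compound exposure, DMSO matched across wells. Timing: 37 °C overnight plating, 90-min dark dye load, 20-min compound pretreatment. Signal: kinetic FluxOR fluorescence, 10 s baseline plus 110 s post-stimulus.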
KCNK9 block: KCNK9 potassium channel inhibitors, primary screen, HEK293 cells, thallium flux; FluxOR thallium flux fluorescence; active compounds read low; B-score at 10 µM; hit rate 1.2% among 310,000;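 active = ratio B-score over 3 SD below the library mean, with starting fluorescence within 5 SD of its mean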;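 also: negative B-score means less thallium flux so channel inhibition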
KCNQ1 block: inhibitors of human KCNQ1 channel, primary screen, cell-based, thallium flux, high-throughput | hit rate 1.3% among 310,000 | CHO-K1 KCNQ1, FluxOR thallium flux fluorescence; active compounds read high | B-score at 10 µM | Potassium voltage-gated channel subfamily KQT member 1 (Homo sapiens), P51787;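 active = compounds whose thallium flux B-score, printed positive for inhibition, exceeds three library SD while starting fluorescence stays within three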;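 also: channel opened by potassium depolarization with thallium stimulus after 20 min compound exposure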
KCNK9 block conf: KCNK9 potassium channel inhibitors, confirmation, HEK293 cells, thallium flux, duplicate; shares compounds with KCNK9 block; hit rate 43% among 4,900; inhibition, % at 10 µM; FluxOR thallium flux fluorescence; AID 492992, 2010;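 active = thallium signal inhibited by more than 5 SD of the compound-free buffer control wells, on both duplicate plates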
Kir2-1 spec: mouse Kir2.1 channel inhibition, confirmation, selectivity assay for KCNK9 modulator project, cell-based, HEK293, thallium flux; shares compounds with KCNK9 block; Kir2.1 cells, FluxOR thallium flux fluorescence; inhibition, % at 10 µM; hit rate 4% among 4,900;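 active = thallium signal drop more than 5 SD beyond the mean of the no-compound control wells, seen in both duplicate plates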;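 also: signal is fluorescence rise after thallium addition divided by baseline fluorescence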
KCNK9 uninduced: thallium flux in non-induced HEK293 cells, confirmation, counter-screen for KCNK9 inhibitor project, cell-based, second counter screen, non-induced KCNK9-HEK293; FluxOR thallium flux; inhibition, % at 10 µM; hit rate 40% among 4,900; shares compounds with KCNK9 block;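 active = thallium signal drop beyond 5 SD of the untreated control mean, on both duplicate plates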
Large screens that a line does not name were inactive (follow-up assays come after a bar, where shown). Shown are actives, neighbours in structure and some others; about 4% of the full set was active somewhere.

CCN(CC)C(=O)C(C)N(C#N)c1nc(C)cc(C)n1 (configuration not stated)	none
COc1cccc(C(=O)Nc2ccc(-c3nc4ccccc4o3)c(O)c2)c1	none
COc1ccc(N2CCN(C(=O)CC34CC5CC(CC(C5)C3)C4)CC2)c([N+](=O)[O-])c1	KCNK9 block -12 | KCNK9 block conf 66% | Kir2-1 spec inactive | KCNK9 uninduced inactive
O=C(O)c1cccc(NS(=O)(=O)c2ccc(C3CCCCC3)cc2)c1	none
CC1CC(C)CN(c2ccc(C(=O)NCc3ccc4c(c3)OCO4)cc2[N+](=O)[O-])C1 (configuration not stated)	KCNK9 block -8.5 | KCNK9 block conf 43% | Kir2-1 spec inactive | KCNK9 uninduced inactive
CCOc1ccc(NC(=O)CCNS(=O)(=O)c2ccc3c(c2)CCC(=O)N3)cc1	none
O=C1/C(=C/c2ccncc2)SC(=S)N1C1CCCCC1	none
CCC(c1ccccc1)c1nnc(NC(=O)c2ccco2)s1 (configuration not stated)	KCNK9 block -8.7 | KCNK9 block conf inactive | Kir2-1 spec inactive | KCNK9 uninduced inactive
Cc1nc2cc(C(=O)OCC(=O)NC(C)C(C)C)ccc2n1-c1ccccc1 (configuration not stated)	none
O=c1[nH]c(SCc2nc3ccccc3n2Cc2ccccc2)nc2ccccc12	none
COc1ccc(/C=C2\SC(=S)N(N3C(=O)CCC3=O)C2=O)cc1O	none
N#Cc1nc(Cc2ccccc2)oc1N1CCN(c2cccc(Cl)c2)CC1	KCNK9 block -11 | KCNK9 block conf 38% | Kir2-1 spec inactive | KCNK9 uninduced inactive
Cc1cccc2nc(-c3ccccc3)nc(N3CCC(O)(c4ccc(Cl)cc4)CC3)c12	KCNK9 block -10 | KCNK9 block conf 61% | Kir2-1 spec inactive | KCNK9 uninduced 32%
Cc1c(C(=O)Nc2nc3ccccc3[nH]2)cccc1[N+](=O)[O-]	KCNK9 block -8.4 | KCNK9 block conf 47% | Kir2-1 spec inactive | KCNK9 uninduced 26%
C=CCn1c(SCC2CCCCO2)nc2sc(CC)cc2c1=O (configuration not stated)	none | KCNK9 block conf inactive | Kir2-1 spec inactive | KCNK9 uninduced 34%
O=c1c2ccccc2nc(/C=C/c2cccnc2)n1Cc1ccccc1	none
COC(=O)c1cc(C)sc1NC(=O)CN1CCN(C(=O)c2ccco2)CC1	none
CCOC(=O)N1CCN(Cc2c(NC(=O)c3ccco3)sc(C)c2C)CC1	none
Cc1cccc(OCCNC(=O)c2cccc(Oc3ccc(C(F)(F)F)cc3[N+](=O)[O-])c2)c1	none | KCNK9 block conf inactive | Kir2-1 spec inactive | KCNK9 uninduced inactive
CC(=O)NS(=O)(=O)c1ccc(NC(=O)c2cc3c(=O)n4ccccc4nc3s2)cc1	none
CCOC(=O)C1CCCN(Cc2cc(Br)ccc2OC)C1 (configuration not stated)	none (no result: hERG protect, KCNQ1 pot, KCNK9 block, KCNQ1 block)
O=C(CC(CC(=O)c1ccccc1)c1ccncc1)c1ccccc1	none (no result: PHOSPHO1 inh, hERG protect, KCNQ1 pot, KCNK9 block, KCNQ1 block)
Cc1cc(C)cc(CC2CC(=O)N(c3cc(C)ccc3C)C2=O)c1 (configuration not stated)	none | KCNK9 block conf inactive | Kir2-1 spec inactive | KCNK9 uninduced inactive
Cc1ccccc1NC(=S)N(Cc1ccco1)C(C)c1cccs1 (configuration not stated)	none
CC(NC(=O)CCCCCN1C(=O)c2ccccc2C1=O)c1ccc2c(c1)CCCC2 (configuration not stated)	none | KCNK9 block conf inactive | Kir2-1 spec inactive | KCNK9 uninduced inactive
CCN(CC)c1ccc(/C=N/N2CCN(Cc3ccccc3Cl)CC2)cc1	KCNQ1 block 6 | KCNK9 block conf inactive | Kir2-1 spec inactive | KCNK9 uninduced inactive
CCc1ccccc1NC(=O)c1ccc(-n2c(C)ccc2C)cc1	KCNK9 block -8.5 | KCNK9 block conf 32% | Kir2-1 spec inactive | KCNK9 uninduced inactive
Cn1c(Sc2ccc(Br)cc2)c(C=O)c2ccccc21	KCNK9 block -9.5 | KCNK9 block conf 44% | Kir2-1 spec 36% | KCNK9 uninduced 52%
CC(C)[C@H]1CC[C@@H](C)C(C(=O)c2ccccc2)C1=O (some centres not stated)	none
OCc1ccccc1OCCCN1CCC(Cc2ccccc2)CC1	none
CN(c1ccc([N+](=O)[O-])cc1C(=O)Nc1ccccc1)C1CCCCC1	KCNK9 block -13 | KCNK9 block conf 30% | Kir2-1 spec inactive | KCNK9 uninduced 42%
CC(C)(C)c1ccc(C(=O)CC(Sc2ccc(Cl)cc2)C(=O)O)cc1 (configuration not stated)	none | KCNK9 block conf inactive | Kir2-1 spec inactive | KCNK9 uninduced inactive
O=C(NCCc1ccccc1)c1cc2ccccc2oc1=O	none
COc1cccc(Nc2nc(-c3cccs3)nc3ccccc23)c1	none
Cc1ccc(-c2cc(-c3ccc4c(c3)OCO4)c(C#N)c(N)n2)o1	none
O=C(Nc1ccc(Cl)cn1)c1cccc2c(Br)cccc12	KCNK9 block -16.6 | KCNK9 block conf 71.0% | Kir2-1 spec inactive | KCNK9 uninduced 42.0%
Cc1nn(-c2ccc(Cl)cc2)c(=O)c2ccccc12	none
COc1ccc(CNC(=O)c2cc(-c3cc(C)ccc3O)n[nH]2)cc1	none
CC(C)Sc1nnc(-c2ccc(S(=O)(=O)N3CCOCC3)cc2)n1C	none
Cn1c(=N)n(CC(=O)c2ccc(Br)s2)c2ccccc21	none

Screens as filed in PubChem.
